33 compounds from ChEMBL document CHEMBL4219174, “Synthesis and evaluation of 2,9-disubstituted 8-phenylthio/phenylsulfinyl-9H-purine as new EGFR inhibitors” (Bioorg Med Chem, 2018) can be followed below.

Structures are written as SMILES. Active and inactive are the calls of the source. No cut-off for these calls is given here.

Series [1] has as its system HCC827. Nature of the series: Antiproliferative activity against human HCC827 cells after 72 hrs by MTT assay. The following applies: HCC827, 72 h. The series is classed as functional, cell-based.
The next series has as its system NCI-H1975. Nature of the series: Antiproliferative activity against human NCI-H1975 cells after 72 hrs by MTT assay. The series is classed as functional, cell-based. The following applies: NCI-H1975, 72 h. (Tetrazolium dyes change colour on reduction, which living cells bring about.)
The test system of another series is A549. The experiment in a line: Antiproliferative activity against human A549 cells after 72 hrs by MTT assay. The class given is functional, cell-based. The following applies: A549, 72 h.
Series [2] in a line: Selectivity ratio of IC50 for human NCI-H1975 cells to IC50 for human HCC827 cells. The class given is functional.
Series [3] can be described thus: Selectivity ratio of IC50 for human A549 cells to IC50 for human HCC827 cells. The series is classed as functional.
The target of series [4] is Epidermal growth factor receptor (Homo sapiens, UniProt P00533, C797S/L858R/T790M). The experiment in a line: Inhibition of EGFR L858R/T790M/C797S triple mutant (unknown origin) using poly (Glu, Tyr) as substrate after 40 mins by kinase-glo plus luminescence assay. (In Kinase-Glo more light means more ATP remaining.)
Epidermal growth factor receptor (Homo sapiens, UniProt P00533, C797S/L858R/T790M), sequence (P00533 25-1210 T790M/C797S/L858R limits assumed): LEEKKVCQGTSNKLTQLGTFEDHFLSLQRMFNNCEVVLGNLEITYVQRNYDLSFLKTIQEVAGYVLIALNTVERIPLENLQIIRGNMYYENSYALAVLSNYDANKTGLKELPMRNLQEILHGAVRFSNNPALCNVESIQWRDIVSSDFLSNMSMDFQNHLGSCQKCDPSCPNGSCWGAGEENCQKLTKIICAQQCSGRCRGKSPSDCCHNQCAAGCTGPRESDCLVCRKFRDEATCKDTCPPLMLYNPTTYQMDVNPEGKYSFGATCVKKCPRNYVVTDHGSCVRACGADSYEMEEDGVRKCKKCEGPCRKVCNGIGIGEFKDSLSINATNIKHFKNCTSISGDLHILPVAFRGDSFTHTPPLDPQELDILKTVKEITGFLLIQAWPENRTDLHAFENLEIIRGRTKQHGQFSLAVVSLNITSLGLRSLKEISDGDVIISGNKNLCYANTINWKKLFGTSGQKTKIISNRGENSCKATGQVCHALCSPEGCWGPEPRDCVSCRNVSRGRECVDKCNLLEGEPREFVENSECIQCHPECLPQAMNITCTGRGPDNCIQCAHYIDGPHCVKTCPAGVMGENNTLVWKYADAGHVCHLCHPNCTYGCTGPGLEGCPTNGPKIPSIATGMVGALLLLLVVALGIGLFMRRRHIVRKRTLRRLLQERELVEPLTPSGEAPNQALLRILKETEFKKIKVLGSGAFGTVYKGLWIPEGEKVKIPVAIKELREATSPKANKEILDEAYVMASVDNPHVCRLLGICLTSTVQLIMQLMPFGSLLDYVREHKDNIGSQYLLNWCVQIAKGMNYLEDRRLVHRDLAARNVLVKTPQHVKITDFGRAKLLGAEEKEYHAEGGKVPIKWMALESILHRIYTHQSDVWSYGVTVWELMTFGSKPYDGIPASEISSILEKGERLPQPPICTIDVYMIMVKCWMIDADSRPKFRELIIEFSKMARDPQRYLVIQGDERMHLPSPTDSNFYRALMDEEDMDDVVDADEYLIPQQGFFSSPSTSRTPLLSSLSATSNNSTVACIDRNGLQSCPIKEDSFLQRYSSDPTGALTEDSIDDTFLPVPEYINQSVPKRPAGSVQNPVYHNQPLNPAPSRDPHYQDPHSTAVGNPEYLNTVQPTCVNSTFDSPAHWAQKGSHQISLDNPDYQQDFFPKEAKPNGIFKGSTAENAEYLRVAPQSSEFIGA
Series [5] relates to HCC827. The experiment in a line: Antiproliferative activity against human HCC827 cells at 1 uM after 72 hrs by MTT assay relative to control. The class given is functional. The following applies: for Emax at 1 µM: Homo sapiens, HCC827, 72 h. Put shortly:
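Human lung carcinoma HCC827 cells (EGFR Del E746-A750) were tested by MTT colorimetric assay, with gefitinib and AZD9291 as positive controls. The read-out was percent growth inhibition at a single fixed concentration.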

Series [6] has as its target T1, Epidermal growth factor receptor (Homo sapiens, UniProt P00533). The experiment in a line: Inhibition of wild type EGFR (unknown origin) using poly (Glu, Tyr) as substrate after 40 mins by kinase-glo plus luminescence assay.
For series [7], the target named is Epidermal growth factor receptor (Homo sapiens, UniProt P00533, L858R/T790M). Nature of the series: Inhibition of EGFR L858R/T790M double mutant (unknown origin) using poly (Glu, Tyr) as substrate after 40 mins by kinase-glo plus luminescence assay.
Epidermal growth factor receptor (Homo sapiens, UniProt P00533, L858R/T790M), sequence (P00533 25-1210 T790M/L858R limits assumed): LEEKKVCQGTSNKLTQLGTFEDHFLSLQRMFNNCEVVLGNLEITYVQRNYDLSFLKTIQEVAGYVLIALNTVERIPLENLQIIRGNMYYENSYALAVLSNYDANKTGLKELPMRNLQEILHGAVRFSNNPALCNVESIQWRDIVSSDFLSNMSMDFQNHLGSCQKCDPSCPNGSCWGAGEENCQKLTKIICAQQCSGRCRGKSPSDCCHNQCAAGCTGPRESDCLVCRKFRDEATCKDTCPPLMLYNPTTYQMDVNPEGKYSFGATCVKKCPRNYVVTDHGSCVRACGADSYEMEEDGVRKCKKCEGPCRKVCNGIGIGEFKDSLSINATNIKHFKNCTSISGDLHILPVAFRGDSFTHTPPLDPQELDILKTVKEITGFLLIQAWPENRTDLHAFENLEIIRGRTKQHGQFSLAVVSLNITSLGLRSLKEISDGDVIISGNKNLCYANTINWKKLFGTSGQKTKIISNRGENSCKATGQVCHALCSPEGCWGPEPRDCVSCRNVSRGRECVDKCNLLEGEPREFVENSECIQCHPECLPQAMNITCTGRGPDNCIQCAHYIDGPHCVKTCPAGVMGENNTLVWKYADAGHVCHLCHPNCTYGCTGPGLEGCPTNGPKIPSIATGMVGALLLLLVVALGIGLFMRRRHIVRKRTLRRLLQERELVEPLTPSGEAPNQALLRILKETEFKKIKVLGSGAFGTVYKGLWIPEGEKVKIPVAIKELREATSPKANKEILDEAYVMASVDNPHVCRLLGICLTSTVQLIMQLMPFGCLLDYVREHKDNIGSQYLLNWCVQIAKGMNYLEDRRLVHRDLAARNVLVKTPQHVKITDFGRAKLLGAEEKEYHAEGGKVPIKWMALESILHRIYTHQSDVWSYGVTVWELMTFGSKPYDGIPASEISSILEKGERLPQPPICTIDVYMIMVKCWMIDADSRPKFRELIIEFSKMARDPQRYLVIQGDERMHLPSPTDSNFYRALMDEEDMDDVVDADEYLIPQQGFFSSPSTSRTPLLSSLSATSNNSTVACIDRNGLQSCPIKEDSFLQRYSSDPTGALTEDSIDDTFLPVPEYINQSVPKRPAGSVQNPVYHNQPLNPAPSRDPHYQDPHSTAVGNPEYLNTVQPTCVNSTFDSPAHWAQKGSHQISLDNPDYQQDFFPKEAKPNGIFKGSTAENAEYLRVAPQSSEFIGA
Series [8] has as its target T1, Epidermal growth factor receptor. Nature of the series: Inhibition of EGFR auto-phosphorylation in human HCC827 cells after 8 hrs by Western blot analysis. The class given is cell-based.
Series [9] deals with HCC827. Nature of the series: Anti-tumor activity against human HCC827 cells xenografted in nude Balb/c mouse assessed as tumor growth inhibition at 5 mg/kg, po administered once daily for 20 days measured once in three days till day 21. The series is classed as functional, organism-based. The gist of the method:
(§1)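 HCC827 (EGFR Del E746-A750) xenografts in nude mice, n = 6 per group. Oral dosing at 1 or 5 mg/kg once daily for 20 days, compared against a vehicle group. Read-outs were tumor growth curves and body weight over the treatment period, plus final tumor weight after 20 days. Significance was tested vs vehicle.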
On the technique in general: A xenograft is tissue or cells of one species grown in another, often human tumour cells in immunodeficient mice.

The next series concerns Mus musculus. Nature of the series: Toxicity in nude Balb/c mouse xenografted with human HCC827 cells assessed as increase in body weight at 5 mg/kg, po administered once daily for 20 days measured every day till day 21. The class given is organism-based. To be noted: in vivo, 480 h. The gist of the method:
as §1

T1 sequence (P00533 whole entry): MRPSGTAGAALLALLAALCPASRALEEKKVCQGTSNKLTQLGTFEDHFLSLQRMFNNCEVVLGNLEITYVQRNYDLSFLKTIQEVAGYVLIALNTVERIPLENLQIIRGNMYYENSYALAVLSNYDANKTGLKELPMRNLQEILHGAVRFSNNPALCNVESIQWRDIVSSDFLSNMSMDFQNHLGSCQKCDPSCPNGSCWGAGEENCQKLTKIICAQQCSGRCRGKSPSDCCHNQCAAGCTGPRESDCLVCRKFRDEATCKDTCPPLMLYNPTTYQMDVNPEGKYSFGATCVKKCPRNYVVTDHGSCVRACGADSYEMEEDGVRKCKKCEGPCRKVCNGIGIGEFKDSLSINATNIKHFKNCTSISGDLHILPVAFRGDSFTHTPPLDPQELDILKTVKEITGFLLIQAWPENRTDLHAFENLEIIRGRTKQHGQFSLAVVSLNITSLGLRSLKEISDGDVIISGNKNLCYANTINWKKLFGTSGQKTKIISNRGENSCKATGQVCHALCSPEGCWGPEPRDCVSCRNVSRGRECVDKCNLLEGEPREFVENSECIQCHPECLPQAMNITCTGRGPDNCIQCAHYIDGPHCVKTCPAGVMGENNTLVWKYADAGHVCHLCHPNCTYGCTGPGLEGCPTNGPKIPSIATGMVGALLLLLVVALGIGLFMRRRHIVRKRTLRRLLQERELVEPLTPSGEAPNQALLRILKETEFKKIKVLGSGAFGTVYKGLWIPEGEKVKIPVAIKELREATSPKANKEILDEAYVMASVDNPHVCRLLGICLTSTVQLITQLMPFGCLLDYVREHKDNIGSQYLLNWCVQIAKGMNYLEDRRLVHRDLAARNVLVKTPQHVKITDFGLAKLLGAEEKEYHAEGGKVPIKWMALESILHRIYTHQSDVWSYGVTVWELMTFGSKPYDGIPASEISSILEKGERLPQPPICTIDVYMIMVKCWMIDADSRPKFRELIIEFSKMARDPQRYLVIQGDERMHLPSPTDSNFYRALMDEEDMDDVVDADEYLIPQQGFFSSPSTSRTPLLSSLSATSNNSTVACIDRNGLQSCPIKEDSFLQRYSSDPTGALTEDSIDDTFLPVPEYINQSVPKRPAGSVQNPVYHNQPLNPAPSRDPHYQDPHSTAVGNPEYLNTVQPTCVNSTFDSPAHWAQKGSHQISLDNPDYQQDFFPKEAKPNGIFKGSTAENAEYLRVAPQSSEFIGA

What is called IC50 is the midpoint of a concentration-inhibition curve. In turn, `CN1CCN(c2ccc(Nc3ncc4nc([S+]([O-])c5ccccc5)n([C@H]5CC[C@H](O)CC5)c4n3)cc2)CC1` (stereo partly drawn) returned an IC50 with HCC827 [1] of 268 nM.
On the same count and under the same terms, for `CN1CCN(c2ccc(Nc3ncc4nc([S+]([O-])c5ccccc5)n(CC5CC5)c4n3)cc2)CC1` (stereo not drawn) the value was 838 nM; for `CN1CCN(c2ccc(Nc3ncc4nc(SCc5cccnc5)n(C5CCCC5)c4n3)cc2)CC1`, 517 nM.
For `CN(C)CCOc1ccc(Nc2ncc3nc(Sc4ccccc4)n(C4CCOCC4)c3n2)cc1`, the concentration for half-maximal inhibition (IC50) in the series with HCC827 [1] was 44.3 nM; in the series with NCI-H1975, 9610 nM; with A549 it was greater than 10000 nM; in series [4], 556 nM. For the same compound, the “Ratio IC50” value in series [2] is listed as 217; in [3], greater than 226. This compound came in with an Emax at 1 µM in the series on HCC827 [5] of 78%.
As for `CN1CCN(c2ccc(Nc3ncc4nc([S+]([O-])c5ccccc5)n(C5CCOCC5)c4n3)cc2)CC1` (stereo not drawn), in the series on HCC827 [1], half-maximal inhibition (IC50) required 411 nM.
Still for that read-out and setting: for `CN1CCN(c2ccc(Nc3ncc4nc(Sc5ccccc5)n(C5CC5)c4n3)cc2)CC1` the value was 304 nM.
On the same count and under the same terms, to `CN(C)CCN(C)c1ccc(Nc2ncc3nc([S+]([O-])c4ccccc4)n(C4CCOCC4)c3n2)cc1` (stereo not drawn) belongs 1330 nM.
For the compound `CN1CCN(c2ccc(Nc3ncc4nc(Nc5ccccc5)n(C5CCCC5)c4n3)cc2)CC1`, in the series on HCC827 [1], the 50% inhibitory concentration (IC50) amounted to 35.9 nM. The compound further came in with an Emax at 1 µM in the series with HCC827 [5] of 70%.
`CN(C)CCOc1ccc(Nc2ncc3nc([S+]([O-])c4cccc(F)c4)n(C4CCOCC4)c3n2)cc1` (stereo not drawn) yielded an IC50 in the series with HCC827 [1] of 359 nM.
Regarding `C=CC(=O)Nc1cc(Nc2nccc(-c3cn(C)c4ccccc34)n2)c(OC)cc1N(C)CCN(C)C` [OSIMERTINIB], the IC50 in the series with HCC827 [1] was 25.4 to 43.1 nM; in the series with NCI-H1975, […]; in the series on A549 it was 486 nM. In addition, the Emax in the series on HCC827 [5] is listed as 73%.
In the series on HCC827 [1], `CN1CCN(c2ccc(Nc3ncc4nc([S+]([O-])Cc5cccnc5)n(C5CCOCC5)c4n3)cc2)CC1` (stereo not drawn) yielded an IC50 greater than 10000 nM.
Same read-out and setting: for `CN1CCN(c2ccc(Nc3ncc4nc(Sc5ccccc5)n(CC5CC5)c4n3)cc2)CC1` the value was 660 nM; for `CN1CCN(c2ccc(Nc3ncc4nc(SCc5cccnc5)n(C5CC5)c4n3)cc2)CC1`, 8830 nM.
In the case of `CN(C)C1CCN(c2ccc(Nc3ncc4nc(Sc5ccccc5)n(C5CCOCC5)c4n3)cc2)CC1`, the half-maximal inhibitory concentration (IC50) in the series on HCC827 [1] is 29.4 nM; with NCI-H1975, 4990 nM; in the series on A549 it was greater than 10000 nM; in [6], 1.6 nM; in series [7], 104 nM; in series [4], 331 nM. The “Ratio IC50” value in series [2] is recorded as 170; in series [3] it was greater than 340. The compound also returned an Emax at 1 µM in the series with HCC827 [5] of 81%. For the same compound, the inhibition entry in series [8] is “Dose-dependent effect”. In the series on HCC827 [9], the TGI result was “Active”. For the same compound, the Activity entry with Mus musculus is on record as “Non-Toxic”.
Compound `CN1CCN(c2ccc(Nc3ncc4nc([S+]([O-])c5ccccc5)n(C5CC5)c4n3)cc2)CC1` (stereo not drawn) returned a 50% inhibitory concentration (IC50) in the series on HCC827 [1] of 1630 nM.
On the same count and under the same terms, to `CC(C)n1c(Sc2ccccc2)nc2cnc(Nc3ccc(N4CCN(C)CC4)cc3)nc21` belongs 290 nM.
For `CN(C)CCOc1ccc(Nc2ncc3nc(Sc4ccc(F)cc4)n(C4CCOCC4)c3n2)cc1`, the half-maximal inhibitory concentration (IC50) with HCC827 [1] came to 47.8 nM; in the series with NCI-H1975 it was 6260 nM; with A549, 4850 nM; in [6], 2.5 nM; in series [7], 189 nM; in [4] it was 114 nM. The entries for the “Ratio IC50” value in series [2] and in series [3] were 131 and 101, respectively.
For the compound `CN1CCN(c2ccc(Nc3ncc4nc([S+]([O-])Cc5cccnc5)n(C5CCCC5)c4n3)cc2)CC1` (stereo not drawn), the IC50 with HCC827 [1] turned out to be 2350 nM.
`CN1CCN(c2ccc(Nc3ncc4nc([S+]([O-])Cc5ccccc5)n(C5CCOCC5)c4n3)cc2)CC1` (stereo not drawn) registered an IC50 with HCC827 [1] of 433 nM.
On the same count and under the same terms, to `CC(C)n1c([S+]([O-])c2ccccc2)nc2cnc(Nc3ccc(N4CCN(C)CC4)cc3)nc21` (stereo not drawn) belongs 214 nM; to `CN1CCC(Oc2ccc(Nc3ncc4nc(Sc5ccccc5)n(C5CCOCC5)c4n3)cc2)CC1`, 140 nM.
On the same count and under the same terms, for `CN1CCN(c2ccc(Nc3ncc4nc(SCc5ccccc5)n(C5CCOCC5)c4n3)cc2)CC1` the value was 106 nM.
`CN(C)CCOc1ccc(Nc2ncc3nc([S+]([O-])c4ccccc4)n(C4CCOCC4)c3n2)cc1` (stereo not drawn): the IC50 is 50.3 nM with HCC827 [1], greater than 10000 nM with NCI-H1975 and greater than 10000 nM with A549. For the same compound, the “Ratio IC50” value in series [2] and in series [3] was greater than 198 each time.
For the compound `CN(C)CCOc1ccc(Nc2ncc3nc(Sc4cccc(F)c4)n(C4CCOCC4)c3n2)cc1`, the half-inhibitory concentration (IC50) with HCC827 [1] was 51.4 nM; with NCI-H1975, 2770 nM; with A549 it was 3360 nM; in series [4], 805 nM. Besides, the “Ratio IC50” value was found to be 54 in [2] and 65 in [3].
As to `CN1CCC(Oc2ccc(Nc3ncc4nc([S+]([O-])c5ccccc5)n(C5CCOCC5)c4n3)cc2)CC1` (stereo not drawn), the IC50 in the series with HCC827 [1] was determined as 853 nM.
The same measure, in the same setting: to `CN1CCN(c2ccc(Nc3ncc4nc(SCc5cccnc5)n(C5CCOCC5)c4n3)cc2)CC1` belongs 500 nM; to `CN(C)CCN(C)c1ccc(Nc2ncc3nc(Sc4ccccc4)n(C4CCOCC4)c3n2)cc1`, 499 nM.
Same read-out and setting: for `CN(C)C1CCN(c2ccc(Nc3ncc4nc([S+]([O-])c5ccccc5)n(C5CCOCC5)c4n3)cc2)CC1` (stereo not drawn) the value was 1290 nM.
`CN1CCN(c2ccc(Nc3ncc4nc(Sc5ccccc5)n([C@H]5CC[C@H](O)CC5)c4n3)cc2)CC1`: the IC50 was 42.6 to 47.9 nM in the series on HCC827 [1], 1320 nM in the series with NCI-H1975, 426 nM in the series with A549 and 529 nM in series [4]. The “Ratio IC50” value in series [2] was found to be 31; in series [3] it was 10.
On to `CN(C)CCOc1ccc(Nc2ncc3nc([S+]([O-])c4ccc(F)cc4)n(C4CCOCC4)c3n2)cc1` (stereo not drawn), for which 553 nM corresponded to half-maximal inhibition with HCC827 [1] (IC50).
Take `CN1CCN(c2ccc(Nc3ncc4nc(Sc5ccccc5)n(C5CCOCC5)c4n3)cc2)CC1`: the IC50 in the series on HCC827 [1] turned out to be 42.6 nM; in the series with NCI-H1975 it was 2260 nM; in the series on A549 it was 2940 nM; in [4], 892 nM. Further, the results for the “Ratio IC50” value in [2] and in series [3] were 53 and 69, respectively.
For `CN1CCN(c2ccc(Nc3ncc4nc(Sc5ccccc5)n(C5CCCC5)c4n3)cc2)CC1`, the IC50 was 51.2 nM in the series with HCC827 [1], 5580 nM with NCI-H1975 and 237 nM in the series with A549. Besides, the “Ratio IC50” value in series [2] is listed as 109; in [3], 5.
On to `CN1CCN(c2ccc(Nc3ncc4nc([S+]([O-])c5ccccc5)n(C5CCCC5)c4n3)cc2)CC1` (stereo not drawn), for which the IC50 in the series on HCC827 [1] was 64.7 nM; in the series with NCI-H1975 it was 5110 nM; with A549, greater than 10000 nM. Also, the “Ratio IC50” value in series [2] is 79; in series [3] it was greater than 154.
